Measurements taken from ChEMBL document CHEMBL1122908, “10-Ketonaltrexone and 10-ketooxymorphone” (J Med Chem, 1985).

Tests used:
[1] = molecular target: Mu-type opioid receptor (Cavia porcellus) (UniProt P97266); assay: Dose ratio due to Antagonist Effect at a concentration of 100 nM by normorphine, Opioid receptor mu 1 in the guinea pig ileum longitudinal muscle myenteric plexus.; format: functional, tissue-based
Summary of the method: (§1)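 Isolated guinea pig ileum myenteric plexus–longitudinal muscle and mouse vas deferens. Agonists were normorphine (μ) and ethylketazocine (κ) in both tissues, and (D-Ala2,D-Leu5)enkephalin (δ) in vas deferens. The shift in IC50 is given as dose ratio, mean ± SEM of three to five separate experiments.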

[2] = molecular target: Delta-type opioid receptor (Mus musculus) (UniProt P32300); assay: Dose ratio due to Antagonist Effect at a concentration of 1000 nM by (D-Ala2, D-Leu5)enkephalin, Opioid receptor delta 1 in mouse vas deferens.; format: functional
Summary of the method: as §1, with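 “vas deferens. […] The shift” for “vas deferens. The shift”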

[3] = molecular target: Kappa-type opioid receptor (Cavia porcellus, UniProt P41144); assay: (§2) Inhibitory binding constant in guinea pig brain homogenate was reported at Opioid receptor kappa 1 at temperature 25 degree Celsius labeled with (-)-[3H]immazocine (0.1 nM).; format: tissue-based
[4] = molecular target: Kappa-type opioid receptor (Cavia porcellus) (UniProt P41144); assay: Dose ratio due to Antagonist Effect at a concentration of 100 nM by ethylketazocine, Opioid receptor kappa 1 in the guinea pig ileum longitudinal muscle myenteric plexus.; format: functional, tissue-based; summary of the method: as §1
[5] = molecular target: Kappa-type opioid receptor (Mus musculus) (UniProt P33534); assay: Dose ratio due to Antagonist Effect at a concentration of 100 nM by ethylketazocine, Opioid receptor kappa 1 in mouse vas deferens.; format: functional; summary of the method: as §1
Mu-type opioid receptor = Mu-type opioid receptor (Cavia porcellus, UniProt P97266); assay: Inhibitory binding constant in guinea pig brain homogenate was reported at mu site at a temperature 25 degree Centigrade labeled with [3H](D-Ala2-MePhe4,Gly-ol5)enkephalin(1 nM); format: tissue-based
[6] = molecular target: Mu-type opioid receptor (Mus musculus) (UniProt P42866); assay: Dose ratio due to Antagonist Effect at a concentration of 100 nM by normorphine, Opioid receptor mu 1 in mouse vas deferens.; format: functional; summary of the method: as §1
Mus musculus = organism: Mus musculus; assay: Agonist activity in the mouse vas deferens.; format: functional
Summary of the method: (§3)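 Isolated guinea pig ileum myenteric plexus–longitudinal muscle or mouse vas deferens preparations, run at 25 °C, testing opioid agonist potency.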

[7] = molecular target: Kappa-type opioid receptor (Cavia porcellus) (UniProt P41144); assay: as §2; format: tissue-based
Cavia porcellus = organism: Cavia porcellus; assay: Agonist activity in the guinea pig ileum longitudinal muscle myenteric plexus.; format: functional; summary of the method: as §3
[8] = molecular target: Mu-type opioid receptor (Cavia porcellus) (UniProt P97266); assay: Inhibitory binding constant in guinea pig brain homogenate was reported at mu site at a temperature 25 degree Celsius labeled with [3H](D-Ala2-MePhe4,Gly-ol5)enkephalin(1nM); format: tissue-based

Kappa-type opioid receptor (Cavia porcellus), sequence (P41144 whole entry): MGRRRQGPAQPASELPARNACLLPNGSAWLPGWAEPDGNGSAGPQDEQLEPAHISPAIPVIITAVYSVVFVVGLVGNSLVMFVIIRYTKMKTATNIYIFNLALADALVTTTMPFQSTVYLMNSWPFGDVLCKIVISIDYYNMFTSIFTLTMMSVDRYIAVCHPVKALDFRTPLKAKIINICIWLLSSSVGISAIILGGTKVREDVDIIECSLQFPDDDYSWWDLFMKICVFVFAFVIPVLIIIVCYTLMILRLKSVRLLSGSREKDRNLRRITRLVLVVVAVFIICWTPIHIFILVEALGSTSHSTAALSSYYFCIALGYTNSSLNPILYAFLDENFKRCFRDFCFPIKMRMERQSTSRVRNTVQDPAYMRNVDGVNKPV
Mu-type opioid receptor (Cavia porcellus), sequence (P97266 whole entry): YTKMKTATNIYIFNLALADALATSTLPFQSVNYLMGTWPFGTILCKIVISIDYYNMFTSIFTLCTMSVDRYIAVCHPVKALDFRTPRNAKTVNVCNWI
Kappa-type opioid receptor, sequence (P41144 whole entry): as the sequence (P41144 whole entry) above
Delta-type opioid receptor (Mus musculus), sequence (P32300 whole entry): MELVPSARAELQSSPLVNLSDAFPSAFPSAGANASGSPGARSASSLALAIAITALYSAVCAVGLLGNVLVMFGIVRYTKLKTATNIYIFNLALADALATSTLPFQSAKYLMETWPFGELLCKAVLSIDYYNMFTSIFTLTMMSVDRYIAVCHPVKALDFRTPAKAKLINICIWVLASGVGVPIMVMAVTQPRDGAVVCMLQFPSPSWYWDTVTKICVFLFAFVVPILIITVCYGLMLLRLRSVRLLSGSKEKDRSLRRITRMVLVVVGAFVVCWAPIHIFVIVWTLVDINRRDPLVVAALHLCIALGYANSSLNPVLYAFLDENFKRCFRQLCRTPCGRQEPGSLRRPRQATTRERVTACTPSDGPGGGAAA
Mu-type opioid receptor, sequence (P97266 whole entry): as the sequence (P97266 whole entry) above
Kappa-type opioid receptor (Mus musculus), sequence (P33534 whole entry): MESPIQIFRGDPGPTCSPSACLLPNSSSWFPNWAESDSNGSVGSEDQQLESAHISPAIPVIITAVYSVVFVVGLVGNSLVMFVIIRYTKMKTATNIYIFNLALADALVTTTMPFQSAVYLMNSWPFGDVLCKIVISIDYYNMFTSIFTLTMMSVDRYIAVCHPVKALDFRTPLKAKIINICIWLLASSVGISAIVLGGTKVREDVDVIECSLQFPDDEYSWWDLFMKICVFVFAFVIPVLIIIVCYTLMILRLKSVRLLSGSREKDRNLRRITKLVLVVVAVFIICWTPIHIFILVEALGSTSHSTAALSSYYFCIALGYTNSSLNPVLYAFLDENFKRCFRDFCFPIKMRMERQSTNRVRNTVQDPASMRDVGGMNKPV
Mu-type opioid receptor (Mus musculus), sequence (P42866 whole entry): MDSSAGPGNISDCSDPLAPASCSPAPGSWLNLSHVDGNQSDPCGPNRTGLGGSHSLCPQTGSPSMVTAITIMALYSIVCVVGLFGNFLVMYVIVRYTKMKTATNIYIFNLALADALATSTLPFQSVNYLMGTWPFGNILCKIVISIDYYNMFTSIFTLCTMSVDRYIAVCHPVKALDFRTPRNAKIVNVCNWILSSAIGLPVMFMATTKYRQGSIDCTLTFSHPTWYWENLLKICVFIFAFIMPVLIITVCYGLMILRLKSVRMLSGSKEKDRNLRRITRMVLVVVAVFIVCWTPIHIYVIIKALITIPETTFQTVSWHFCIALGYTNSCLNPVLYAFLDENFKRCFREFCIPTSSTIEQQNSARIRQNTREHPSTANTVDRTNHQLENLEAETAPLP

Compound	Dose ratio [1]	Dose ratio [2]	Ki [3]	Dose ratio [4]	Dose ratio [5]	Ki (Mu-type opioid receptor)	Dose ratio [6]	IC50 (Mus musculus)	inhibition [7]	IC50 (Cavia porcellus)	inhibition [8]
O=C1c2ccc(O)c3c2C24CCN(CC5CC5)C1[C@]2(O)CCC(=O)[C@@H]4O3 (stereo partly drawn) [KETONALTREXONE]	1.84	0.71	102 nM	1.58	0.93	31.1 nM	0.57				
CN1CCC23c4c5ccc(O)c4O[C@H]2C(=O)CC[C@@]3(O)C1C5=O (stereo partly drawn) [KETOXYMORPHONE]								> 1000 nM	17%	> 1000 nM	19%
CN1CC[C@]23c4c5ccc(O)c4O[C@H]2C(=O)CC[C@@]3(O)[C@H]1C5 [OXYMORPHONE]								77 nM		24 nM	
